Measured values from PMC5766731 (Clinical Pharmacokinetics, 2017).
Where two headings read alike, the source gives them in different places.

Assays:
[1] = Part II safety assessment; assay type: in vivo, human
Outline: (§1)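 Safety monitored under ICH-GCP in each part (single 10–300 mg; alternate-day 100–300 mg; 150 mg fasted/fed crossover). Assessments: adverse events coded with MedDRA version 18.0, clinical examinations, frequent vital signs, 12-lead ECGs, clinical laboratory tests, and continuous ECG for 24 h post-dose in parts I and II. Post-dose vs baseline compared by paired two-sided t test, α = 0.05.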

[2] = Part III sex and food effect pharmacokinetics; assay type: in vivo, human; details: for AUCt / AUC∞ / C max / CL/F_obs / HL_Lambda_z (terminal half-life) / V z/F_obs / λz: part III, single oral 150 mg, n = 10, mean ± SD
Outline: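 Open-label crossover at a single 150 mg oral dose, with at least 14 days washout and an overnight fast of at least 10 h before each dose. Period I: 12 subjects (6 men, 6 women), fasted. Period II: 10 subjects (5 men, 5 women) given a high-fat, roughly 800–1000 calorie breakfast 30 min pre-dose. Drug measured in diluted blood by LC-MS/MS (2–5000 ng/mL). Food effect tested by two-sided t test, α = 0.05.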

cytochrome P450 (CYP) = details: cited from earlier work
[3] = beagle dogs, oral route; cited from earlier work
[4] = Part II multiple ascending-dose pharmacokinetics; assay type: in vivo, human; details: for t max / AUCt / AUC∞ / Accumulation Index / C max / CL / V z/F_obs / t ½ / λz: part II, N 6; for t max: mean (range) per footnote; for AUCt / AUC∞ / Accumulation Index / C max / CL / V z/F_obs / t ½ / λz: mean ± SD
Outline: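 Four panels of eight (six drug, two placebo) were dosed orally, fasted, with 100, 150, 200 or 300 mg on Days 1, 3 and 5. Blood was taken pre-dose and at 0.5–36 h after the Day 1 and Day 5 doses, pre-dose and 12, 24 and 36 h after Day 3, and 48 and 72 h after Day 5. Diluted-blood LC-MS/MS (LLOQ 2 ng/mL). Accumulation index was derived.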

[5] = system: serum erythropoietin (EPO), hemoglobin, hematocrit, reticulocyte count; assay: Part III pharmacodynamics; assay type: in vivo, human; details: single 150 mg
Outline: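 Serum EPO, hemoglobin, hematocrit and reticulocyte count were measured in blood taken before and after oral dosing. Regimens: part I single fasted doses 10–300 mg vs placebo; part II 100–300 mg on Days 1, 3, 5 vs placebo; part III single 150 mg, fasted vs fed, men and women. EPO expressed baseline-corrected. Post-dose vs baseline compared by paired two-sided t test, α = 0.05.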

[6] = Part III safety assessment; assay type: in vivo, human
Outline: as §1

Part I safety assessment = assay type: in vivo, human
Outline: as §1

[7] = rats, oral route; cited from earlier work
[8] = rats, 1-month toxicity study; cited from earlier work
[9] = after oral dosing across the species tested; cited from earlier work
[10] = 100 mg oral on Days 1, 3, 5, Day 1
[11] = 100 mg oral on Days 1, 3, 5, Day 5
[12] = 150 mg oral on Days 1, 3, 5, Day 1
[13] = 150 mg oral on Days 1, 3, 5, Day 5
[14] = 200 mg oral on Days 1, 3, 5, Day 1
[15] = 200 mg oral on Days 1, 3, 5, Day 5
[16] = 300 mg oral on Days 1, 3, 5, Day 1
[17] = 300 mg oral on Days 1, 3, 5, Day 5

Compound: O=C(O)CNC(=O)c1c(O)c2ccccc2n(OCC2CC2)c1=O [ZYAN1]
- Adverse events (Test) ([1]; MAD 150 mg panel): Headache, dizziness
- Adverse events (Test) ([1]; MAD 200 mg panel): Nausea, headache, dizziness, diarrhea, phlebitis
- Adverse events (Test) ([1]; MAD 300 mg panel): Supra ventricular extrasystoles, abdominal pain, diarrhea, contusion, back pain, dizziness, headache, nasal congestion, phlebitis
- Adverse events (Test) ([1]; MSD 100 mg panel (multiple dose)): Headache, dizziness
- severity of treatment-related AEs ([1]; part II (ZYAN1 and placebo subjects)): all grade 1 in severity, with the exception of dizziness in two subjects, which was classified as grade 2 in severity
- subjects with AEs possibly related to study treatment ([1]; part II, 16 AEs in 11 subjects, placebo 63%): 46%
- decrease of C max by ingestion of food ([2]; fed vs fasting, single 150 mg): 2.39 times
- AUCt ([2]; Fasting): 71,331.577 ± 25,663.234 h·ng/mL
- AUC∞ ([2]; Fasting): 71,696.758 ± 25,837.440 h·ng/mL
- C max ([2]; Fasting): 10,352.800 ± 3076.528 ng/mL
- CL/F_obs ([2]; Fasting): 2479.865 ± 1333.719 mL/h
- HL_Lambda_z (terminal half-life) ([2]; Fasting): 11.048 ± 3.378 h
- V z/F_obs ([2]; Fasting): 37,927.046 ± 18,082.141 mL
- λz ([2]; Fasting): 0.067 ± 0.015 h⁻¹
- AUCt ([2]; Fed (high-fat breakfast)): 59,005.375 ± 16,846.249 h·ng/mL
- AUC∞ ([2]; Fed (high-fat breakfast)): 59,561.279 ± 17,228.977 h·ng/mL
- C max ([2]; Fed (high-fat breakfast)): 4322.000 ± 1317.961 ng/mL
- CL/F_obs ([2]; Fed (high-fat breakfast)): 2801.105 ± 1109.706 mL/h
- HL_Lambda_z (terminal half-life) ([2]; Fed (high-fat breakfast)): 11.328 ± 3.691 h
- V z/F_obs ([2]; Fed (high-fat breakfast)): 45,070.176 ± 19,928.748 mL
- λz ([2]; Fed (high-fat breakfast)): 0.066 ± 0.017 h⁻¹
- AUC values, fed vs fasting ([2]; single 150 mg): decreased
- mean C max, male vs female subjects ([2]; single 150 mg): not statistically significant
- mean t ½, fed vs. fasted ([2]; single 150 mg): similar
- exposure, female vs male subjects ([2]; single 150 mg, small group, qualitative): female subjects had a higher exposure than males
- potential for cytochrome P450 (CYP)-mediated drug–drug interactions (cytochrome P450 (CYP)): minimal potential
- tolerated dose, single-dose study [3]: up to 75 mg/kg
- median t max, range ([4]; 100, 150, 200, 300 mg, first or fifth day of dosing): 1.5 to 3.0 h
- accumulation of the drug ([4]; after first and third dose of 100, 150, 200, 300 mg, alternate-day dosing): no accumulation of the drug was observed
- mean terminal t ½ ([4]; in vivo): approximately 10 h
- t max [4, 10]: 2.00 (1.00–3.00) h
- AUCt [4, 10]: 36,885.130 ± 11,488.927 h·ng/mL
- AUC∞ [4, 10]: 38,817.512 ± 13,184.682 h·ng/mL
- Accumulation Index [4, 10]: 1.027 ± 0.018
- C max [4, 10]: 6549.000 ± 1567.979 ng/mL
- CL [4, 10]: 2834.521 ± 775.188 mL/h
- V z/F_obs [4, 10]: 34,916.562 ± 8463.050 mL
- t ½ [4, 10]: 8.811 ± 1.869 h
- λz [4, 10]: 0.082 ± 0.020 h⁻¹
- t max [4, 11]: 2.00 (1.50–2.50) h
- AUCt [4, 11]: 39,690.467 ± 11,051.227 h·ng/mL
- AUC∞ [4, 11]: 40,102.984 ± 11,276.275 h·ng/mL
- Accumulation Index [4, 11]: 1.106 ± 0.128
- C max [4, 11]: 6566.667 ± 1525.703 ng/mL
- CL [4, 11]: 2744.020 ± 798.472 mL/h
- V z/F_obs [4, 11]: 47,571.130 ± 18,996.205 mL
- t ½ [4, 11]: 12.968 ± 6.654 h
- λz [4, 11]: 0.065 ± 0.029 h⁻¹
- t max [4, 12]: 1.50 (1.00–3.50) h
- AUCt [4, 12]: 59,780.215 ± 8539.865 h·ng/mL
- AUC∞ [4, 12]: 62,811.249 ± 10,222.543 h·ng/mL
- Accumulation Index [4, 12]: 1.025 ± 0.026
- C max [4, 12]: 8185.667 ± 1215.600 ng/mL
- CL [4, 12]: 2487.695 ± 399.669 mL/h
- V z/F_obs [4, 12]: 29,315.063 ± 6213.656 mL
- t ½ [4, 12]: 8.390 ± 2.431 h
- λz [4, 12]: 0.088 ± 0.025 h⁻¹
- t max [4, 13]: 1.75 (0.50–3.00) h
- AUCt [4, 13]: 65,307.036 ± 9629.912 h·ng/mL
- AUC∞ [4, 13]: 65,706.064 ± 9748.640 h·ng/mL
- Accumulation Index [4, 13]: 1.043 ± 0.026
- C max [4, 13]: 8657.000 ± 1190.575 ng/mL
- CL [4, 13]: 2398.514 ± 378.402 mL/h
- V z/F_obs [4, 13]: 34,943.264 ± 6986.821 mL
- t ½ [4, 13]: 10.205 ± 2.013 h
- λz [4, 13]: 0.070 ± 0.015 h⁻¹
- t max [4, 14]: 2.00 (1.50–3.50) h
- AUCt [4, 14]: 85,040.673 ± 12,019.503 h·ng/mL
- AUC∞ [4, 14]: 88,180.063 ± 13,633.711 h·ng/mL
- Accumulation Index [4, 14]: 1.017 ± 0.019
- C max [4, 14]: 13,203.333 ± 2762.033 ng/mL
- CL [4, 14]: 2344.752 ± 361.388 mL/h
- V z/F_obs [4, 14]: 25,167.492 ± 5973.588 mL
- t ½ [4, 14]: 7.573 ± 2.103 h
- λz [4, 14]: 0.097 ± 0.024 h⁻¹
- t max [4, 15]: 1.75 (0.50–2.50) h
- AUCt [4, 15]: 77,994.986 ± 21,218.895 h·ng/mL
- AUC∞ [4, 15]: 78,368.940 ± 21,616.249 h·ng/mL
- Accumulation Index [4, 15]: 1.033 ± 0.018
- C max [4, 15]: 12,388.333 ± 1607.376 ng/mL
- CL [4, 15]: 2758.333 ± 677.108 mL/h
- V z/F_obs [4, 15]: 36,889.057 ± 5339.335 mL
- t ½ [4, 15]: 9.534 ± 1.467 h
- λz [4, 15]: 0.074 ± 0.012 h⁻¹
- t max [4, 16]: 3.00 (1.50–3.500) h
- AUCt [4, 16]: 118,269.238 ± 28,910.037 h·ng/mL
- AUC∞ [4, 16]: 123,020.455 ± 32,873.290 h·ng/mL
- Accumulation Index [4, 16]: 1.017 ± 0.011
- C max [4, 16]: 19,286.667 ± 4086.434 ng/mL
- CL [4, 16]: 2608.681 ± 641.704 mL/h
- V z/F_obs [4, 16]: 29,476.605 ± 6045.099 mL
- t ½ [4, 16]: 7.968 ± 1.106 h
- λz [4, 16]: 0.088 ± 0.011 h⁻¹
- t max [4, 17]: 1.75 (1.00–2.00) h
- AUCt [4, 17]: 105,472.355 ± 19,487.237 h·ng/mL
- AUC∞ [4, 17]: 105,772.678 ± 19,542.028 h·ng/mL
- Accumulation Index [4, 17]: 1.033 ± 0.022
- C max [4, 17]: 16,450.000 ± 3422.484 ng/mL
- CL [4, 17]: 2992.073 ± 697.789 mL/h
- V z/F_obs [4, 17]: 41,797.611 ± 17,743.925 mL
- t ½ [4, 17]: 9.445 ± 1.819 h
- λz [4, 17]: 0.076 ± 0.015 h⁻¹
- mean serum EPO concentrations, fasted vs fed [5]: no apparent difference
- mean serum EPO concentrations, male vs female subjects ([5]; fasted or fed): no apparent difference
- Adverse events (Test) ([6]; Food and sex effect 150 mg panel): Palpitation, cellulitis, back pain, musculoskeletal pain, head discomfort, headache (2), folliculitis, cellulitis
- total AEs reported ([6]; part III crossover, 150 mg): 11
- Adverse events (Test) (Part I safety assessment; SAD 25 mg panel): Rhinorrhea, right lower wisdom tooth pain, sore throat
- Adverse events (Test) (Part I safety assessment; SAD 50 mg panel): Dizziness, headache, chest pain, Diarrhea, upper respiratory tract infection
- Adverse events (Test) (Part I safety assessment; SAD 100 mg panel): Dizziness, headache, lethargy, nausea, throat irritation, increase in AST, hyperkalemia
- Adverse events (Test) (Part I safety assessment; SAD 200 mg panel): Back pain
- drug-related serious adverse events (Part I safety assessment; all study parts): No drug-related serious adverse events were reported
- severity of AEs possibly related to study treatment (Part I safety assessment; part I): grade 1
- subjects with AEs possibly related to study treatment (Part I safety assessment; part I, nine AEs in six subjects, placebo 21%): 14%
- tolerability (Part I safety assessment; single and multiple oral ascending doses): well-tolerated
- tolerated dose, single-dose study [7]: up to 800 mg/kg
- maximum tolerated dose (MTD) [8]: 60 mg/kg
- oral absorption and bioavailability [9]: well-absorbed and highly bioavailable
